Laboratory results published in ChEMBL document CHEMBL4308843, “Identification of ABX-1431, a Selective Inhibitor of Monoacylglycerol Lipase and Clinical Candidate for Treatment of Neurological Disorders” (J Med Chem, 2018).
Calls of active or inactive are those of the source. No cut-off for these calls is given here.

Assays:
[1] = species on record: Canis lupus familiaris; assay: Inhibition of ABHD6 in dog brain membrane homogenates at 0.001 to 10 uM preincubated for 30 mins followed by FP-Rh addition after 30 mins by gel-based ABPP assay; format: cell membranes
In short: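 Dog brain membrane homogenates (1 mg/mL protein) were preincubated with 0.001-10 µM inhibitor or DMSO for 30 min at 37°C. They were then labelled with 1 µM probe (FP-Rh or HT-01) for 30 min at 25°C. Reactions were quenched in SDS-PAGE loading buffer and scanned in-gel. ABHD6 band intensities were normalised to DMSO.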

[2] = Half life in Sprague-Dawley rat at 1 mg/kg, iv by LC-MS analysis; format: ADME, organism-based; conditions: in vivo
In short: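 Rats (n = 3 per route) were dosed at 1 mg/kg iv (70% PEG400 in HPBCD/saline) or 5 mg/kg po (70% PEG400 in 0.5% CMC/saline), fasted overnight to 4 h post-dose. Jugular-catheter blood (~100 µL) was sampled to 24 h into 400 µL acetonitrile to stop esterases. Samples were quantified by HPLC-MS/MS, with noncompartmental analysis.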

[3] = tested on: Mus musculus; assay: In vivo inhibition of MGLL in ICR mouse brain at 25 mg/kg, po measured at 4 hrs post dose in presence of FP-Rh probe by gel-based ABPP assay; format: functional, organism-based
[4] = Half life in Beagle dog at 1 mg/kg, iv by LC-MS analysis; format: ADME, organism-based, Canis lupus familiaris; conditions: in vivo
In short: (§1)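 Male beagle dogs (n = 3 per route), 10–12 months old, were dosed at 1 mg/kg iv or po in PEG400/ethanol/PBS (7/2/1), fasted overnight to 2 h post-dose. Peripheral venous blood was sampled to 24 h into K2EDTA and plasma frozen at −80 °C. Plasma was quantified by HPLC-MS/MS, with noncompartmental analysis.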

[5] = biological target: T1, Solute carrier family 22 member 2 (Homo sapiens, UniProt O15244); assay: Inhibition of OCT2 (unknown origin) at 10 uM; format: ADME
T1 sequence (O15244 whole entry): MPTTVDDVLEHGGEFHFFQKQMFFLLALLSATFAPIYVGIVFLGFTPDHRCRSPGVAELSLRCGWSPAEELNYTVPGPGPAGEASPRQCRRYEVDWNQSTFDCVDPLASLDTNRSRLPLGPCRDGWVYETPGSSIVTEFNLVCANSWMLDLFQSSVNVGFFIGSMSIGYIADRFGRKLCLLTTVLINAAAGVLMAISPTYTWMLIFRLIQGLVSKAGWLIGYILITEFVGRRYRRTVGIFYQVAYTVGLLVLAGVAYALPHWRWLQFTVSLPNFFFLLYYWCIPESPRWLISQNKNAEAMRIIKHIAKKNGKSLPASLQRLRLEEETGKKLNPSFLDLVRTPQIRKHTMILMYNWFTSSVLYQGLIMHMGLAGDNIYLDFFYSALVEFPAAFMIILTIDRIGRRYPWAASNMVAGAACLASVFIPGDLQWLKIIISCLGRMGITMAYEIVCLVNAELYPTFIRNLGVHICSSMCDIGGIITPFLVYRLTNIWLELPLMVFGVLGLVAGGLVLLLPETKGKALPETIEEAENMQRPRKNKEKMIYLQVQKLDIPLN

[6] = tested on: Mus musculus; assay: In vivo inhibition of ABHD6 in po dosed ICR mouse brain measured 4 hrs post dose in presence of FP-Rh probe by gel-based ABPP assay; format: functional
In short: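 Male ICR mice, 6–12 weeks old, given single oral doses (0.5–32 mg/kg, n = 3) in PEG400:ethanol:PBS (7/2/1 v/v/v) at 5 mL/kg. Brains were removed 4 h later and one hemisphere processed for gel-based ABPP. Proteome was labeled with FP-Rh (1 µM, 30 min) and read by in-gel fluorescence relative to vehicle.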

[7] = tested on: Mus musculus; assay: In vivo inhibition of MGLL in po dosed ICR mouse brain assessed as increase in 2-AG measured at 4 hrs post dose by LC-MS/MS analysis; format: functional, organism-based
In short: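 Male ICR mice, 6–12 weeks old, single oral gavage 0.5–32 mg/kg in PEG400:ethanol:PBS (7/2/1), 5 mL/kg, n = 3. Killed at 4 h; one brain hemisphere for gel-based ABPP with FP-Rh (MGLL band quantified), the other for 2-AG by LC-MS/MS.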

[8] = biological target: T2, Cytochrome P450 1A2 (Homo sapiens, UniProt P05177); assay: Inhibition of recombinant human CYP1A2; format: ADME
T2 sequence (P05177 whole entry): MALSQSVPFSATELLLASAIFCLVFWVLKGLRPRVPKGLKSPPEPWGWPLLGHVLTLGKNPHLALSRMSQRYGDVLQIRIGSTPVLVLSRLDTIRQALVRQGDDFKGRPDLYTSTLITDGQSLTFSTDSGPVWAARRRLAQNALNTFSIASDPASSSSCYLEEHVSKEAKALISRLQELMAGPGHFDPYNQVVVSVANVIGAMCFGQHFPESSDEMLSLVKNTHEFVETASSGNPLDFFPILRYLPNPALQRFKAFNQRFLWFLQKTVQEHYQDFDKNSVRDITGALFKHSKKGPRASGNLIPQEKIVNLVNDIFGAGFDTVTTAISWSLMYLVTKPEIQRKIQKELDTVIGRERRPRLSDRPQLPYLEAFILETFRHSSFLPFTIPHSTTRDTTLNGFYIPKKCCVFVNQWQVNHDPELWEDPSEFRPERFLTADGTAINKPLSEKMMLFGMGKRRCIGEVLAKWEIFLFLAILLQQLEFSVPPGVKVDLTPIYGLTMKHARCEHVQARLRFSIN

[9] = Oral bioavailability in Beagle dog at 1 mg/kg by LC-MS analysis; format: ADME, organism-based, Canis lupus familiaris; conditions: in vivo; in short: as §1

## O=C(OC(C(F)(F)F)C(F)(F)F)N1CCN(Cc2ccc(C(F)(F)F)cc2N2CCCC2)CC1 [ELCUBRAGISTAT]
[1]
  inhibition: Active
[2]
  half-life: 3.6 h
[3]
  inhibition: Active
[4]
  half-life: 6.1 h
[5]
  inhibition (INH): Not Active
[6]
  ED50: 32 mg/kg
[7]
  inhibition: Dose-dependent effect
[8]
  IC50: > 50 µM
[9]
  bioavailability: 57%
